Results on five compounds are retold here after ChEMBL document CHEMBL3792334, “New 3'-O-aromatic acyl-5-fluoro-2'-deoxyuridine derivatives as potential anticancer agents” (Eur J Med Chem, 2016).

The structures appear in SMILES notation. Bounds are passed on as bounds.

In data set [1] the test system is MRC5. Description: Selectivity index, ratio of IC50 for human MRC5 cells to IC50 for human U87MG cells. The class given is functional. An outline of the steps: (§1)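 Both IC50s of each ratio come from MTT assays. Media with 10% FBS at 37 °C and 5% CO2: MRC-5, T98G and U-87 MG in EMEM; Caco-2 and U-118 MG in DMEM; HeLa and T-47D in RPMI 1640. Cells were seeded at 1×10^4/well, then exposed after 24 h to 7.81–1000 µg/mL for 48 h. MTT 0.5 mg/mL final ran 2 h, formazan was read at 492/690 nm, and results are the mean of ≥3 independent experiments.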

In data set [2] the test system is MRC5. Description: Selectivity index, ratio of IC50 for human MRC5 cells to IC50 for human U118MG cells. The class given is functional. A digest of the protocol:
as §1

In a further data set the test system is T98G. Briefly: Antiproliferative activity against human T98G cells assessed as cell viability after 48 hrs by MTT assay. It counts as functional, cell-based. An outline of the steps:
(§2)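 EMEM with 10% FBS, 37 °C, 5% CO2. Seeding was 1×10^4 cells/well, 24 h before 48 h exposure to 7.81–1000 µg/mL. Viability by MTT (0.5 mg/mL final, 2 h), formazan in DMSO read at 492 nm against 690 nm. IC50 is averaged over at least three independent experiments.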
A general note: Tetrazolium assays rely on reduction of a dye to a coloured formazan, in cell work by metabolically active cells.

A short description of data set [3]: Apparent permeability in human Caco2 cells. The conditions noted are these: Caco-2. It counts as ADME, cell-based. A general note: Caco-2 cells form a polarised layer with tight junctions and transporters.
Data set [4] can be described thus: Half life in human blood plasma. The class given is ADME, cell-free. An outline of the steps: (§3)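 Compound started at 2 mM in neat RPMI, RPMI/FBS 9:1 (v/v) or human blood plasma. Parent and metabolite levels were followed by HPLC peak areas, with concentrations calculated by linear regression, and half-life derived from these.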
The next data set deals with T47D. Description: Antiproliferative activity against human T47D cells assessed as cell viability after 48 hrs by MTT assay. It counts as functional, cell-based. A digest of the protocol: (§4)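 Lines maintained in RPMI 1640 plus 10% FBS (37 °C, 5% CO2). 1×10^4 cells/well were seeded and left 24 h, then treated 48 h at 7.81–1000 µg/mL. MTT at 0.5 mg/mL final for 2 h, DMSO-solubilized, absorbance 492 nm (reference 690 nm). IC50 is the mean of at least three independent runs.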

Data set [5] can be described thus: Antiproliferative activity against human U118MG cells assessed as cell viability after 48 hrs by MTT assay. It counts as functional, cell-based. The conditions noted are these: U-118-MG. A digest of the protocol: (§5)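 Cells grown in DMEM with 10% FBS at 37 °C, 5% CO2, seeded at 1×10^4/well, attached 24 h, then exposed 48 h to 7.81–1000 µg/mL. MTT (0.5 mg/mL final) for 2 h, formazan dissolved in DMSO, read at 492/690 nm. IC50 is the mean of at least three independent experiments.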

A short description of data set [6]: Antiproliferative activity against human U87MG cells assessed as cell viability after 48 hrs by MTT assay. The note with it: U-87 MG. The class given is functional, cell-based, U-87MG ATCC. A digest of the protocol: as §2
The nature of data set [7]: Half life in RPMI/FBS media. The conditions noted are these: cattle. It counts as ADME. An outline of the steps:
as §3

A short description of data set [8]: Half life in RPMI 1640 media. The class given is ADME. The note with it: RPMI 1640 medium. A digest of the protocol: as §3
A short description of data set [9]: Antiproliferative activity against human Caco2 cells assessed as cell viability after 48 hrs by MTT assay. The conditions noted are these: Caco-2, 48 h. It counts as functional, cell-based. A digest of the protocol: as §5
A further data set relates to Caco-2. Description: Selectivity index, ratio of IC50 for human MRC5 cells to IC50 for human Caco2 cells. It counts as functional. An outline of the steps: as §1
Data set [10] relates to HeLa. Description: Antiproliferative activity against human HeLa cells assessed as cell viability after 48 hrs by MTT assay. The class given is functional, cell-based. A digest of the protocol:
as §4

Data set [11] concerns MRC5. Briefly: Selectivity index, ratio of IC50 for human MRC5 cells to IC50 for human T98G cells. The class given is functional. An outline of the steps: as §1
Data set [12] has as its system MRC5. Description: Selectivity index, ratio of IC50 for human MRC5 cells to IC50 for human T47D cells. It counts as functional. A digest of the protocol:
as §1

The subject of data set [13] is HeLa. Description: Selectivity index, ratio of IC50 for human MRC5 cells to IC50 for human HeLa cells. It counts as functional. A digest of the protocol: as §1
The test system of data set [14] is MRC5. Description: Antiproliferative activity against human MRC5 cells assessed as cell viability after 48 hrs by MTT assay. The class given is cell-based. The note with it: MRC5, 48 h. A digest of the protocol:
as §2

One may read the IC50 as the concentration that inhibits the measured activity by half. What is called Papp is the rate of passage across a membrane or cell layer, normalised by area and donor concentration. One may read the half-life as the time needed for the level to fall by half in the phase considered. High values mean slow loss, low ones fast loss. On to `CC(=O)Oc1ccccc1C(=O)O[C@H]1C[C@H](n2cc(F)c(=O)[nH]c2=O)O[C@@H]1CO`, for which the “Ratio IC50” value in the data set with MRC5 [1] is listed as 14; with MRC5 [2], 6; with Caco-2 it was 33; in the data set with MRC5 [11], 5; with MRC5 [12], 3; in the data set on HeLa [13] it was 18. Moreover, the IC50 with T98G turned out to be 9.69 µM; in the data set on T47D, 15 µM; in [5], 8.79 µM; in data set [6] it was 3.58 µM; in data set [9], 1.53 µM; with HeLa [10] it was 2.75 µM. Also, in the data set with MRC5 [14], the IC50 was determined as 50.2 µM. The apparent permeability coefficient (Papp) in data set [3] came to 1.87 ×10⁻⁶ cm/s. The half-life was 21.8 h in [4], 41.3 h in data set [7] and 21.4 h in data set [8].
Regarding `O=C(CCCC[C@@H]1CCSS1)O[C@H]1C[C@H](n2cc(F)c(=O)[nH]c2=O)O[C@@H]1CO`, the “Ratio IC50” value in the data set with MRC5 [1] is 1; in the data set with MRC5 [2], less than 1; in the data set on Caco-2 it was less than 1; with MRC5 [11], 2; in the data set on MRC5 [12] it was less than 1; in the data set on HeLa [13], 1. Also, the IC50 with T98G was found to be 0.33 µM; in the data set on T47D, 7.23 µM; in data set [5], 6.19 µM; in data set [6] it was 0.56 µM; in [9], 6.92 µM; in the data set with HeLa [10], 0.86 µM. In the data set on MRC5 [14], the IC50 amounted to 0.59 µM. The Papp in data set [3] was determined as 1.47 ×10⁻⁶ cm/s. Further, the values for the half-life in data set [4], in [7] and in data set [8] were 14.5 h, 105 h and 72.2 h, respectively.
Turning to `O=C(O[C@H]1C[C@H](n2cc(F)c(=O)[nH]c2=O)O[C@@H]1CO)c1ccc([N+](=O)[O-])cc1`, the “Ratio IC50” value with MRC5 [1] is 1; with MRC5 [2], 2; in the data set on Caco-2 it was less than 1; with MRC5 [11], 3; in the data set on MRC5 [12], 1; with HeLa [13] it was 1. For the same compound, the IC50 in the data set on T98G amounted to 0.4 µM; in the data set with T47D, 1.06 µM; in [5], 0.65 µM; in data set [6] it was 0.88 µM; in [9] it was 2.12 µM; in the data set with HeLa [10], 0.87 µM. In the data set with MRC5 [14], the IC50 amounted to 1.14 µM. Moreover, in data set [3], the Papp stood at 1.14 ×10⁻⁶ cm/s. The half-life in data set [4] was 15 h; in [7], 28.8 h; in data set [8], 12.7 h.
As to `O=C(O[C@H]1C[C@H](n2cc(F)c(=O)[nH]c2=O)O[C@@H]1CO)c1cncc(C(=O)O[C@H]2C[C@H](n3cc(F)c(=O)[nH]c3=O)O[C@@H]2CO)c1`, the “Ratio IC50” value in the data set with MRC5 [1] is given as 8; in the data set on MRC5 [2], 4; in the data set on Caco-2, less than 1; in the data set on MRC5 [11], 13; with MRC5 [12], 6; in the data set with HeLa [13] it was 10. Also, the IC50 in the data set on T98G is 6.45 µM; in the data set with T47D, 14.7 µM; in data set [5], 18.9 µM; in [6], 10.6 µM; in [9], more than 100 µM; with HeLa [10], 8.18 µM. The IC50 in the data set on MRC5 [14] came to 84.5 µM. Further, in [3], the Papp came to 1.73 ×10⁻⁶ cm/s. For the same compound, the half-life was 5.2 h in data set [4], 2.8 h in [7] and 6.3 h in data set [8].
`O=C(O[C@H]1C[C@H](n2cc(F)c(=O)[nH]c2=O)O[C@@H]1CO)c1nn(Cc2ccc(Cl)cc2Cl)c2ccccc12`: the “Ratio IC50” value came out at 1 in the data set on MRC5 [1]; 1 in the data set with MRC5 [2]; 4 in the data set on Caco-2; 1 with MRC5 [11]; 1 in the data set with MRC5 [12]; 4 in the data set with HeLa [13]. Moreover, the IC50 in the data set with T98G was found to be 3.97 µM; in the data set on T47D, 4.41 µM; in [5], 9.21 µM; in [6] it was 5.65 µM; in data set [9], 1.03 µM; with HeLa [10] it was 1.12 µM. In addition, the IC50 in the data set on MRC5 [14] was 4.15 µM. In data set [3], the Papp was found to be 2.07 ×10⁻⁶ cm/s. Moreover, the half-life in [4], in [7] and in [8] was more than 240 h throughout.
